Source: PubChem BioAssay
TAAR1 antag: human TAAR1 antagonists, primary screen, Fluo-8 calcium fluorescence, CHO RD-HGA16 cells | antagonist | 360,000 tested, 1.5% active | inhibition, % at 3 µM | AID 624466, 2012;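 active = inhibition above a per-plate cutoff, the mean inhibition of test compounds on that plate plus 3 SD, cut at about 49% in these data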;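 note: 0% = DMSO plus EC80 beta-PEA response and 100% = DMSO alone without agonist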
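Material: RD-HGA16 CHO cells with stable hTAAR1 and Gα16; Dosing: single nominal final test compound concentration of 3 µM; Schedule: seeding 17-24 h prior, 75-min 37 °C, 30-min RT dye loading; Detection: kinetic Fluo-8 calcium fluorescence measurement; Measure: % inhibition from peak post-agonist over basal fluorescence ratio; Benchmarks: vehicle and agonist controls.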
m5-HT2A agonist: mouse Htr2a agonists via beta-arrestin recruitment, primary screen, cell-based, luminescence | AID 624169, 2012 | activation, % at 7.6 µM | CHO-K1 mHTR2A beta-arrestin complementation; percent of 30 µM serotonin response | 360,000 tested, 0.66% active;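 active = activation above a run cutoff, the mean activation of all tested compounds plus 3 SD, cut at about 14% in these data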;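 note: 0% = plate median of compound wells and 100% = 30 µM serotonin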
Target sequence (P35363 whole entry, looked up): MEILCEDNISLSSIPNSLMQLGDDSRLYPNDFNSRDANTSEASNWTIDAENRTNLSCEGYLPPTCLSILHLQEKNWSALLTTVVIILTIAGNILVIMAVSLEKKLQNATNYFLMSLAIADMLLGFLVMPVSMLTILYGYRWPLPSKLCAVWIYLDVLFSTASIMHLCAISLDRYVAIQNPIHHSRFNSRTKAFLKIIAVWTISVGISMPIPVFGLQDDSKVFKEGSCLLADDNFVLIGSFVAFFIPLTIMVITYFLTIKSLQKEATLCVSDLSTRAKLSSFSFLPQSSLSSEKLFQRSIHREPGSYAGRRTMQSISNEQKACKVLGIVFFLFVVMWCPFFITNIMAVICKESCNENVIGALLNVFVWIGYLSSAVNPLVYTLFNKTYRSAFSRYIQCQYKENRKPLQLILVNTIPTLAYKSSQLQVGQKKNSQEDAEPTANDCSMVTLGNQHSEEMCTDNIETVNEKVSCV
M1 ag: human M1 muscarinic receptor agonists, primary screen, Fluo-8 calcium fluorescence, CHO-K1 cells, HTS; Muscarinic acetylcholine receptor M1 (Homo sapiens), P11229; CHO-K1 hM1, agonist mode; 0% DMSO, 100% acetylcholine EC100; activation, % at 3 µM; 360,000 tested, 0.33% active;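 active = activation above the run's mean compound activation plus 3 SD, cut at about 16% in these data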;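 note: peak over basal fluorescence ratio within a 140 s kinetic read after compound addition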
CHRM1 PAM: human M1 muscarinic receptor positive allosteric modulators, primary screen, CHO-K1 cells, Fluo-8 calcium fluorescence, 1536-well; Muscarinic acetylcholine receptor M1 (Homo sapiens), P11229; CHO-K1 hM1, ACh EC20; 0% = ACh EC20, 100% = maximal ACh; activation, % at 3 µM; 360,000 tested, 0.088% active; AID 588819, 2011; in the data active = activation above about 19%, passing the limit was not always enough
M1 antag: human M1 muscarinic receptor antagonists, primary screen, CHO-K1 cells, Fluo-8 calcium fluorescence, 1536-well; 360,000 tested, 1.3% active; CHO-K1 hM1, ACh EC80 antagonist; AID 588852, 2011; Muscarinic acetylcholine receptor M1 (Homo sapiens), P11229; inhibition, % at 3 µM;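 active = percent inhibition above its own plate's cutoff, namely the mean of that plate's compound wells plus 3 SD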;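 note: peak over basal fluorescence ratio during 140 s after agonist addition; 0% = ACh EC80 plus DMSO and 100% = DMSO alone without agonist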
TAAR1 ag: human TAAR1 agonists, primary screen, Fluo-8 calcium fluorescence, CHO RD-HGA16 cells. Trace amine-associated receptor 1 (Homo sapiens), Q96RJ0. activation, % at 3 µM. 360,000 tested, 0.99% active. vehicle wells 0%, saturating PEA agonist 100%;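 active = activation above the mean activation of all test compounds in the run plus 3 SD, cut at about 38% in these data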
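Test system: RD-HGA16 (CHO) cells co-expressing Gα16 and hTAAR1; dosing: one-point dosing at 3 µM (nominal); timing: 17-24 h seeding, 75 min 37 °C dye, 30 min RT; signal: kinetic Fluo-8 calcium fluorescence; read-out basis: % activation relative to PEA EC100 response; controls: DMSO and PEA EC100; replicates: n 1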
The depositor's hits bear a star; . = no result given. Compounds with a hit are over-represented: about 3.9% of the library has one in this group of screens.

SMILES	TAAR1 antag	m5-HT2A agonist	M1 ag	CHRM1 PAM	M1 antag	TAAR1 ag
Cc1cc(C)c(C)c(S(=O)(=O)N[C@@H](C)C(=O)OCC(N)=O)c1C	-18	3	0	17	-18	1
COc1cccc(NC(=O)c2ccc(N3C(=O)C4CCC(C)CC4C3=O)cc2)c1 (stereo not drawn)	39	-12	0	-1	5	15
COc1ccc(-n2c(C)cc(C(=O)COC(=O)Cn3cnc4ccccc43)c2C)cc1	27	8	2	-12	20*	5
COc1cccc(/C=N/NC(=O)c2cc3c(OC)cccc3[nH]2)c1OC	55*	-3	-2	-12	12	9
c1ccc(-c2noc(CN3CCN(c4cnccn4)CC3)n2)cc1	3	2	0	1	7	13
COc1ccc(C#Cc2ccc3c(c2)O[C@@H](CN(C)C(=O)Nc2cccc(OC)c2)[C@H](C)CN([C@@H](C)CO)S3(=O)=O)cc1	24	-3	-3	-12	4	6
CCOc1ccc(S(=O)(=O)N2CCN(C(=O)c3cc(-c4ccccc4)nn3-c3ccccc3)CC2)cc1	8	3	-1	5	-1	2
O=C(/C=C/c1ccc(OCCCF)cc1)Nc1ccnc(-c2cccnc2)n1	55*	4	0	-8	21	19
COc1cccc(NC(=O)N(C)C[C@H]2Oc3cc(Br)ccc3S(=O)(=O)N([C@H](C)CO)C[C@H]2C)c1	-6	-1	-3	-12	20*	1
COCCNC(=O)c1ccc(CN2CCC(Cc3ccccc3)CC2)cc1	-1	-5	-9	-25	43*	-1
CCOC(=O)C1CCCN(Cc2ccc(OCC)cc2)C1 (stereo not drawn)	-22	5	31*	-9	2	2
CCSc1ccc(-c2cc(NC=O)c3ncc(-c4cccc(C(=O)NCCN(C)C)c4)n3c2)cc1	11	-10	-7	-10	8	1
Cc1cc2ccccc2cc1C(=O)c1ccccc1	-5	4	-1	28*	-36	3
COc1ccc(CCNC(=O)C(=O)NCC2CCCN2S(=O)(=O)c2ccccc2)cc1OC (stereo not drawn)	49*	-2	-1	-5	24	17
O=C(/C=C/c1ccccc1)NC(=S)NNC(=O)Cc1cccs1	2	4	7	3	-18	53*
Cc1[nH][nH]c(=O)c1C(c1c(C)[nH][nH]c1=O)c1cn(Cc2ccc(Cl)c(Cl)c2)c2ccccc12	-17	0	20*	10	4	2
OC(COCCOc1ccc(Br)cc1)CN1CCN(Cc2ccccc2)CC1 (stereo not drawn)	-11	-4	-11	4	-6	4
COc1ccc(CCN2C(=O)CSC2=Nc2ccc(C(C)C)cc2)cc1OC	46	0	-2	-15	41*	22
O=S(=O)(Nc1nc2ccccc2s1)c1ccc(Cl)nc1	-31	4	1	11	-6	1
CC(C)c1cccc(C2=CC(=O)C[C@H](c3ccc(F)cc3)C2)c1	52*	0	-8	-8	8	6
C/C(=N\Nc1ccc([N+](=O)[O-])cc1)c1ccc(N2CCOCC2)cc1	42	-4	-1	-1	5	11
CC1(C(=O)NCc2ccc(C(F)(F)F)cc2)CCN1Cc1ccccc1OC(F)F (stereo not drawn)	56*	2	-2	-11	2	10
CC(C(=O)Nc1sc2c(c1C(=O)NCC1CCCO1)CCC2)N1C(=O)c2ccccc2C1=O (stereo not drawn)	-4	-2	-7	8	-9	1
COC(=O)[C@]12CCCCC=C1N(Cc1cccc3ccccc13)C(=O)[C@H](CC(=O)NCc1ccccc1)C2	42	1	.	.	.	2
Cc1ccc(S(=O)(=O)N2CCC(C(=O)OCCOc3ccccc3)CC2)cc1C	41	1	-3	-16	19*	1
CC(C)N(Cc1nnc(-c2ccc(Cl)cc2)o1)C(=O)c1cc2ccccc2o1	-15	-7	-6	-7	12	1
